Assay outcomes: PubChem, Johns Hopkins Ion Channel Center
A selection: hits, their analogues and other compounds. The true share with any hit is near 3.5%.
MrgX1 allo act = human MrgX1 positive allosteric modulation, primary screen; Q96LB2; MrgX1-HEK293, Fluo-4 calcium flux, FDSS; hits give high values; B-score at 10 µM; hit rate 0.63% among 310,000; AID 588675;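 active = plate-corrected calcium response at least 3 library SD above typical, normal starting fluorescence, not activating the receptor alone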;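 note: compound read alongside a low EC10 to EC30 dose of BAM8-22 agonist; peak minus trough fluorescence over baseline measured at the second addition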
Target sequence (Q96LB2 whole entry, looked up): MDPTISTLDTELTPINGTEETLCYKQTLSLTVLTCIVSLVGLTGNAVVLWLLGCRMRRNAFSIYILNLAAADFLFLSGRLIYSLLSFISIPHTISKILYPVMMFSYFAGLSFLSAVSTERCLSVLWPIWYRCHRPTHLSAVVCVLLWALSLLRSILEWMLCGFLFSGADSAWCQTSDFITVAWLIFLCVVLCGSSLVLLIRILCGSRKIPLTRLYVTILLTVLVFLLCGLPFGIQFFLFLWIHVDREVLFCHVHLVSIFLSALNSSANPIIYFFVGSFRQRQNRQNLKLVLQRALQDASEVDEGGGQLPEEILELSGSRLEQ
MrgX1 agonist = human MrgX1 receptor agonism, primary screen. MrgX1-HEK293 cells, Fluo-4 calcium fluorescence, agonist mode; hits give high values. B-score at 10 µM. hit rate 0.44% among 310,000;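 active = calcium response B-score plate-corrected fluorescence ratio at least 3 library SD, with starting fluorescence B-score inside 5 SD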
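Material: MrgX1-expressing HEK293 cells / Dosing: compound as first of three additions / Incubation: overnight seeding, then 1 h dark dye loading / Signal: Fluo-4 NW calcium fluorescence / Evaluation: B-scored fluorescence response ratio / Benchmarks: positive and negative control wells on each plate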
MrgX1 antagonist = antagonists of human MrgX1 receptor | B-score at 10 µM | AID 588676 | hit rate 1.3% among 310,000 | MRGX1-HEK293 calcium flux, Fluo-4, BAM8-22 antagonism; hits give low values | Q96LB2;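 active = calcium-response B-score plate-corrected more than 3 library SD below zero, starting fluorescence within 5 deviations, no agonist response on first addition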;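 note: peak minus trough fluorescence over baseline after final BAM8-22 challenge near maximal dose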
RGS4 block = human RGS4 inhibition | P49798 | HEK293 M3R/RGS4 inducible, Fluo-4 calcium flux; hits give high values; triggered by carbachol at its EC20 | B-score at 10 µM | hit rate 0.45% among 310,000 | AID 463165;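 active = B-score, a plate-corrected calcium signal, over three deviations above library mean, with baseline fluorescence within five deviations of library mean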;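 note: RGS4 expression induced by doxycycline in cells with stable M3 receptor; B-score is computed from the integrated fluorescence ratio over baseline after carbachol; higher B-score means a larger calcium signal and so more RGS4 inhibition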
Target sequence (P49798 whole entry, looked up): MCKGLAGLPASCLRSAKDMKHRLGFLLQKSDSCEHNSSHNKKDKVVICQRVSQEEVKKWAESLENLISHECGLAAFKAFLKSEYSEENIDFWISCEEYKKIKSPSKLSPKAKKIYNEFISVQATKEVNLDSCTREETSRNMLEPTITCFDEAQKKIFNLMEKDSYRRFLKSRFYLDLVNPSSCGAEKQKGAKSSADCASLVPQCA
RGS4 act = RGS4 potentiation or activation. B-score at 10 µM. HEK293 M3R/inducible RGS4, carbachol calcium flux Fluo4; hits give low values. hit rate 0.92% among 310,000. AID 463111;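 active = B-score of the integrated calcium signal more than 4 SD below the library mean, with starting fluorescence not abnormally high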;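 note: negative B-score means reduced calcium response which marks RGS4 activation or potentiation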
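test system = HEK293 cells with stable M3R and inducible RGS4 | schedule = recording 10 s baseline at 1 Hz, 100 s post-agonist | technique = Fluo4-AM (2 µM) calcium-flux fluorescence, kinetic read | measure = Agonist-evoked peak-minus-minimum fluorescence over baseline, integrated ratio, B score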
Starred values were filed as active, the others as inactive; i = inactive; . = no result given.

SMILES	MrgX1 allo act	MrgX1 agonist	MrgX1 antagonist	RGS4 block	RGS4 act
Cn1c(=O)c(C(=O)NNC(=O)c2ccccc2Cl)c(O)c2ccccc21	i	29*	i	i	i
CC(C[N+](C)(C)C)OC(=O)C1(c2ccccc2)CCCC1 (configuration not stated)	i	i	i	i	-10*
CC(C)Cc1ccc(CN2CCCC(NC(=O)c3cccc(-n4cnnc4)c3)C2)cc1 (configuration not stated)	i	i	i	i	i
CCOC(=O)C1=C(C)N=c2s/c(=C/c3cccc([N+](=O)[O-])c3O)c(=O)n2C1c1ccc(OC)cc1OC (configuration not stated)	i	i	i	i	-8.4*
CC(C)Cc1cc(CNC(=O)C2CCC(=O)N(Cc3cccc(C(F)(F)F)c3)C2)on1 (configuration not stated)	i	i	i	i	i
COc1cc2c(cc1OC)/C(=C/C(=O)c1ccc(OC)c([N+](=O)[O-])c1)NCC2	i	i	-4.6*	i	-7.3*
CCN(CC)CCNC(=O)CCCNC(=O)Cn1cnc2sc(C)c(C)c2c1=O	i	i	-9.1*	i	i
CC(C)c1ccccc1OCCCCCN1CCOCC1	i	i	i	i	-7.4*
COc1ccc(Nc2nnc(SCc3cc([N+](=O)[O-])cc4c3OCOC4)s2)cc1	i	i	-4.6*	i	i
COc1ccc(-c2cc(C(=O)N(C)CCc3ccc(OC)c(OC)c3)c3ccccc3n2)cc1	i	i	i	i	i
CC(C)CC(=O)NC(=S)Nc1nc(-c2cccc3ccccc23)cs1	i	i	i	i	-7.1*
COc1ccc(CC2SC(N)=NC2=O)cc1 (configuration not stated)	i	i	i	i	i
Cc1ccc(C(c2nnnn2Cc2cccs2)N2CCN(C(=O)c3ccco3)CC2)cc1 (configuration not stated)	i	i	i	i	i
CC1CC(C)CN(CCCNC(=O)Cn2ncc3c(=O)oc4ccccc4c32)C1 (configuration not stated)	i	i	i	i	i
Cc1ccc(Cn2nc(C)c(NC(=O)CSc3n[nH]c(C)c3[N+](=O)[O-])c2C)cc1	i	i	-6*	i	i
CCn1c(/C=C/c2ccc(O)cc2)nc2ccccc2c1=O	i	i	i	i	i
COc1cccc(N/C(SC)=C(/C#N)C(=O)NCc2cccs2)c1	i	i	i	i	-7.5*
Fc1ccc(C2c3[nH]c4ccccc4c3CCN2CCCn2cccn2)cc1 (configuration not stated)	i	i	i	i	i
CC(O)c1ccc(Oc2cnccn2)cc1 (configuration not stated)	i	i	i	i	i
COc1ccccc1-c1cn[nH]c1-c1ccc(OCC(=O)NN)cc1O	i	i	i	i	i
O=C(CCC(=O)N1CCN(c2ccccc2F)CC1)c1ccc(F)cc1	i	i	i	i	i
CN(Cc1ccccc1F)C(=O)CN1c2cccc3cccc(c23)S1(=O)=O	i	i	i	i	i
Cc1ccccc1OCC(=O)N/N=C/c1ccc2c(c1)OCCO2	6.5*	i	i	i	i
O=C1N(c2ccccc2)C[C@@H]2C[C@@H](c3cc4ccccc4o3)N3CCC[C@@]123	.	.	.	i	i
Cc1cc(=O)n2nc(N3CCCC(C(=O)N4CCc5ccccc54)C3)sc2n1 (configuration not stated)	i	i	i	i	-7.7*
SMILES	MrgX1 allo act	MrgX1 agonist	MrgX1 antagonist	RGS4 block	RGS4 act
O=C(c1ccccc1Cl)N1CCNCC1	i	i	i	i	i
CCN(CC)CCOC(=O)C1(c2ccccc2)CCOCC1	i	i	i	i	-7*
CC(=O)C1=C(O)C(=O)N(c2ccc(Br)cn2)C1c1ccc(Br)cc1 (configuration not stated)	i	i	i	i	i
COc1ccc(N2C(=O)CSC2c2ccccc2)cc1 (configuration not stated)	i	i	i	i	i
COC(=O)c1ccc(NC(=O)CSc2ccccn2)cc1	i	i	i	i	i
CC(/C=N/n1c(-c2cccnc2)n[nH]c1=S)=C\c1ccccc1	i	i	i	i	i
CCCNC(=O)Cn1c(=O)/c(=C\c2ccc(-c3ccc([N+](=O)[O-])cc3)o2)s/c1=C\C(=O)C(C)(C)C	i	i	-9.5*	i	i
Cc1cc(C)cc(NC(=O)C(OC(=O)c2ccc([N+](=O)[O-])o2)c2ccccc2)c1 (configuration not stated)	i	i	-6.6*	i	i
O=C(/C=C/c1ccco1)NC(=S)Nc1ccccn1	18*	i	i	i	i
Cc1ccc(-c2nc3ccccc3[nH]2)cc1NC(=S)NC(=O)c1ccccc1Br	i	i	i	i	-7.1*
COc1ccc(CNCc2ccc(C(F)(F)F)cc2)cc1OC	i	i	i	i	i
Nc1cc(N)nc(CS)n1	i	i	i	i	i
COc1cc(NC(=O)CN(C)C2CCCCC2)c(C)cc1[N+](=O)[O-]	i	i	-5.2*	i	i
OCC[C@H]1C[C@@H](O)[C@H](O)[C@]2(CCc3ccccc3CO2)O1	i	i	i	.	.
COc1cc(/C=N/NC(N)=O)ccc1OC(=O)c1cccs1	9.5*	i	i	i	i
Cc1ccc2nsnc2c1S(=O)(=O)Nc1ccccc1C(=O)O	i	i	i	i	i
O=C(Nc1cccc(NC(=O)c2ccc(-c3cccc(Br)c3)o2)c1)c1ccco1	i	i	i	i	-8.9*
Cc1ccc(S(=O)(=O)N2[C@@H](c3ccc(F)cc3)C(C(=O)O)=CC[C@H]2c2ccc3c(c2)OCO3)cc1	9.5*	i	i	.	.
C/C(O)=C(/C#N)c1nc2ccccc2[nH]1	i	i	i	i	i
CCc1nnc(NS(=O)(=O)c2ccc(N=Cc3c(C)[nH]n(-c4cccc(Cl)c4)c3=O)cc2)s1	i	i	i	i	i
CC[C@H]1OC(=O)[C@H](C)[C@@H](O[C@H]2C[C@@](C)(OC)[C@@H](O)[C@H](C)O2)[C@H](C)[C@@H](O[C@@H]2O[C@H](C)C[C@H](N(C)C)[C@H]2O)[C@](C)(O)C[C@@H](C)C(=O)[C@H](C)[C@@H](O)[C@]1(C)O	i	i	i	i	i
